Results reported in ChEMBL document CHEMBL4387745, “Development of bivalent compounds as potential neuroprotectants for Alzheimer's disease” (Bioorg Med Chem Lett, 2019).
The source made the active and inactive calls. The rule behind the calls is not given here.

Key:
[1] = Neuroprotective activity against tetracycline removal-induced cytotoxicity in human MC65 cells assessed as increase in cell viability incubated for 72 hrs by MTT assay; assay type: functional, cell-based; conditions: MC65, 72 h
How it was run: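 MC65 cells (C99 expression under tetracycline suppression; cytotoxicity induced by TC removal) treated across a concentration range for 72 h under −TC, with +TC cultures as 100% viability reference. Viability read by MTT. EC50 reported as mean ± SEM of three independent experiments.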

[2] = species on record: Homo sapiens; assay: Neuroprotective activity against tetracycline removal-induced oxidative stress in human MC65 cells assessed as reduction in accumulation of intracellular ROS at 1 uM incubated for 48 hrs by DCFH-DA staining-based fluorescence analysis relative to control; assay type: functional, cell-based
How it was run: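 MC65 cells without TC given compound (1 μM) for 48 h, then incubated with DCFH-DA (25 μM) for 1 h. ROS given as percentage of fluorescence intensity relative to +TC control; error bars SEM, Student t-test versus −TC control.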

[3] = species on record: Homo sapiens; assay: Neuroprotective activity against tetracycline removal-induced mitochondrial oxidative stress in human MC65 cells assessed as reduction in accumulation of mitoROS at 0.1 to 1 uM incubated for 48 hrs by MitoSOX red dye-based flow cytometric analysis relative to control; assay type: functional, cell-based
How it was run: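 After TC removal, MC65 cells were exposed to compound at 1, 0.3 or 0.1 μM for 48 h, then loaded with MitoSOX (2.5 μM) for 30 min. Mitochondrial ROS expressed as percent fluorescence intensity versus +TC control; error bars SEM, Student t-test versus −TC control.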

[4] = Metal chelating activity assessed as compound-Cu2+ complex formation at 50 uM after 10 mins by UV-vis spectroscopy
How it was run: (§1)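 Compound at 50 μM mixed with CuSO₄, FeCl₂ or ZnCl₂ (60 μM) at room temperature for 10 min; UV-vis spectrum then recorded from 300 to 550 nm.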

[5] = Metal chelating activity assessed as compound-Fe2+ complex formation at 50 uM after 10 mins by UV-vis spectroscopy; how it was run: as §1
[6] = Metal chelating activity assessed as compound-Zn2+ complex formation at 50 uM after 10 mins by UV-vis spectroscopy; how it was run: as §1

Row | Compound | EC50 [1] [nM] | Activity [2] | Activity [3] | Activity [4] | Activity [5] | Activity [6]
1 | COc1cc(/C=C/C(=O)C(Cc2cn(CCCCC(=O)NCCCN3CCN(CCCNC(=O)CCN4CCN(CCCO[C@H]5CC[C@@]6(C)C(=CC[C@H]7[C@@H]8CC[C@H]([C@H](C)CCCC(C)C)[C@@]8(C)CC[C@@H]76)C5)CC4)CC3)nn2)C(=O)/C=C/c2ccc(O)c(OC)c2)ccc1O | 238 | Active |  |  |  | 
2 | COc1cc(/C=C/C(=O)C(Cc2cn(CCCCC(=O)NCCCN3CCN(CCCNC(=O)CO[C@H]4CC[C@@]5(C)C(=CC[C@H]6[C@@H]7CC[C@H]([C@H](C)CCCC(C)C)[C@@]7(C)CC[C@@H]65)C4)CC3)nn2)C(=O)/C=C/c2ccc(O)c(OC)c2)ccc1O | 107 | Active |  |  |  | 
3 | COc1cc(/C=C/C(=O)C(Cc2cn(CCC(=O)NCCCN3CCN(CCCNC(=O)CCC(=O)NCCCN4CCN(CCCNC(=O)CO[C@H]5CC[C@@]6(C)C(=CC[C@H]7[C@@H]8CC[C@H]([C@H](C)CCCC(C)C)[C@@]8(C)CC[C@@H]76)C5)CC4)CC3)nn2)C(=O)/C=C/c2ccc(O)c(OC)c2)ccc1O | 103 | Active |  |  |  | 
4 | COc1cc(/C=C/C(=O)C(Cc2cn(CCNC(=O)CCC(=O)NCCCN3CCN(CCCNC(=O)CCN4CCN(CCCO[C@H]5CC[C@@]6(C)C(=CC[C@H]7[C@@H]8CC[C@H]([C@H](C)CCCC(C)C)[C@@]8(C)CC[C@@H]76)C5)CC4)CC3)nn2)C(=O)/C=C/c2ccc(O)c(OC)c2)ccc1O | 132 | Active |  |  |  | 
5 | COc1cc(/C=C/C(=O)C(Cc2cn(CCC(=O)NCCCN3CCN(CCCNC(=O)CO[C@H]4CC[C@@]5(C)C(=CC[C@H]6[C@@H]7CC[C@H]([C@H](C)CCCC(C)C)[C@@]7(C)CC[C@@H]65)C4)CC3)nn2)C(=O)/C=C/c2ccc(O)c(OC)c2)ccc1O | 81.9 | Active | Dose-dependent effect | Active | Active | inactive
6 | COc1cc(/C=C/C(=O)C(Cc2cn(CCNC(=O)CCC(=O)NCCCN3CCN(CCCNC(=O)CO[C@H]4CC[C@@]5(C)C(=CC[C@H]6[C@@H]7CC[C@H]([C@H](C)CCCC(C)C)[C@@]7(C)CC[C@@H]65)C4)CC3)nn2)C(=O)/C=C/c2ccc(O)c(OC)c2)ccc1O | 74.1 | Active |  |  |  | 
7 | COc1cc(/C=C/C(=O)C(Cc2cn(CCCCNC(=O)CCC(=O)NCCCN3CCN(CCCNC(=O)CO[C@H]4CC[C@@]5(C)C(=CC[C@H]6[C@@H]7CC[C@H]([C@H](C)CCCC(C)C)[C@@]7(C)CC[C@@H]65)C4)CC3)nn2)C(=O)/C=C/c2ccc(O)c(OC)c2)ccc1O | 140 | Active |  |  |  | 
8 | COc1cc(/C=C/C(=O)C(Cc2cn(CCCCNC(=O)CCC(=O)NCCCN3CCN(CCCNC(=O)CCN4CCN(CCCO[C@H]5CC[C@@]6(C)C(=CC[C@H]7[C@@H]8CC[C@H]([C@H](C)CCCC(C)C)[C@@]8(C)CC[C@@H]76)C5)CC4)CC3)nn2)C(=O)/C=C/c2ccc(O)c(OC)c2)ccc1O | 359 | Active |  |  |  | 
9 | COc1cc(/C=C/C(=O)C(Cc2cn(CCCCC(=O)NCCCN3CCN(CCCNC(=O)CCC(=O)NCCCN4CCN(CCCNC(=O)CO[C@H]5CC[C@@]6(C)C(=CC[C@H]7[C@@H]8CC[C@H]([C@H](C)CCCC(C)C)[C@@]8(C)CC[C@@H]76)C5)CC4)CC3)nn2)C(=O)/C=C/c2ccc(O)c(OC)c2)ccc1O | 105 | Active |  |  |  | 
10 | COc1cc(/C=C/C(=O)C(Cc2cn(CCC(=O)NCCCN3CCN(CCCNC(=O)CCN4CCN(CCCO[C@H]5CC[C@@]6(C)C(=CC[C@H]7[C@@H]8CC[C@H]([C@H](C)CCCC(C)C)[C@@]8(C)CC[C@@H]76)C5)CC4)CC3)nn2)C(=O)/C=C/c2ccc(O)c(OC)c2)ccc1O | 136 | Active |  | Active | Active | inactive
